ChEMBL document CHEMBL1143879, “Identification of novel series of human CCR1 antagonists” (Bioorg Med Chem Lett, 2008)
pIC50: −log10 of the molar value.

Key:
[1] = target: T1, C-C chemokine receptor type 1 (Homo sapiens, UniProt P32246); assay: Antagonist activity at human CCR1 receptor expressed in THP1 cells assessed as human MIP-1-alpha-stimulated intracellular calcium level by FLIPR assay; format: functional, cell-based, THP-1
T1 sequence (P32246 whole entry): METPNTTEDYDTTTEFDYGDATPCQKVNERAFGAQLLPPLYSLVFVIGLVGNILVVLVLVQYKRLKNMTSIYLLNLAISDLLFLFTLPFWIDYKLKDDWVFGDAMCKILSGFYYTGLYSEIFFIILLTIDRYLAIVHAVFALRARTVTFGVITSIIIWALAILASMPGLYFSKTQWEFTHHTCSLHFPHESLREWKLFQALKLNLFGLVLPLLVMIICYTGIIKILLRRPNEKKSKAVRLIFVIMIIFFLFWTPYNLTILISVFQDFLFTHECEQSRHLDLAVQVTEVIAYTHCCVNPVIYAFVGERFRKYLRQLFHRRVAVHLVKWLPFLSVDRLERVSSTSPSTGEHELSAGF
How it was run: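 THP-1 cells in RPMI-1640 at 2 × 10⁶/ml, mixed 1:1 with calcium dye buffer, loaded 30 min at 37 °C with 2.5 mM probenecid. Cells spun down, resuspended in RPMI-1640 with 0.1% BSA and plated at 1.5 × 10⁵/well with or without compound. Stimulated with 5 nM human MIP-1α; intracellular Ca²⁺ change read by FLIPR. IC50, mean of at least two independent experiments.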

[2] = target: T1, C-C chemokine receptor type 1; assay: Displacement of [125I]MIP1-alpha from human CCR1 receptor expressed in THP1 cells; format: cell-based, THP-1
How it was run: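 THP-1 cells expressing CCR1, washed in PBS, at 5 × 10⁶/ml with compound or vehicle and 50 pM human [¹²⁵I]MIP-1α. Binding buffer: 50 mM Hepes pH 7.4, 5 mM MgCl₂, 1 mM CaCl₂, 0.5% BSA. Incubated 90 min at room temperature, then filtered on PEI-coated glass fibre and washed with buffer plus 0.5 M NaCl. Bound counts by scintillation. IC50, mean of triplicates in one experiment.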

THP-1 = assay: Inhibition of CCL3-induced chemotaxis in human THP1 cells after 2 hrs; format: functional, cell-based; conditions: THP-1, 2 h
How it was run: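 Calcein-labelled THP-1 cells washed in RPMI-1640 and resuspended at 5 × 10⁶/ml. Preincubated 30 min at 37 °C with compound or DMSO, then placed above a 5 µm polycarbonate filter in a Boyden chamber. The lower wells held 0.5 nM human MIP-1α with or without compound. Chamber incubated 2 h at 37 °C.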

Row | Structure (SMILES) | pIC50 [1] | pIC50 [2] | pIC50 (THP-1)
1 | CSc1ccc(C2(O)CCN(C3CCN(S(=O)(=O)c4ccccc4Cl)CC3)CC2)cc1 | 5.10 | < 5.00 | –
2 | Cc1ccccc1S(=O)(=O)N1CCC(N2CCC(O)(c3ccc(Cl)cc3)CC2)CC1 | 6.74 | 6.30 | –
3 | Cc1cccc(Cl)c1S(=O)(=O)N1CCC(N2CCC(O)(c3ccc(Cl)cc3)CC2)CC1 | 6.37 | 6.43 | –
4 | N#CC1(c2ccc(Cl)cc2)CCN(C2CCN(S(=O)(=O)c3ccccc3Cl)CC2)CC1 | – | 6.00 | –
5 | O=S(=O)(NCCCN1CCC(O)(c2ccc(Cl)cc2)CC1)c1ccccc1 | 7.05 | 6.52 | –
6 | N#CC1(c2ccc(Cl)cc2)CCN(CCCNS(=O)(=O)c2ccccc2Cl)CC1 | – | 6.22 | –
7 | O=S(=O)(c1ccccc1Cl)N1CCC(N2CCC(O)(c3ccc(Cl)cc3)CC2)CC1 | 6.89 | 6.70 | 6.74
8 | Cc1ccc(S(=O)(=O)NCCCN2CCC(O)(c3ccc(Cl)cc3)CC2)cc1 | 6.92 | 6.37 | –
9 | COc1ccc(C2(O)CCN(C3CCN(S(=O)(=O)c4ccccc4Cl)CC3)CC2)cc1 | < 5.00 | < 5.00 | –
10 | O=S(=O)(NCCCN1CCC(O)(c2ccc(Cl)cc2)CC1)c1ccc(C(F)(F)F)cc1 | 5.66 | 5.03 | –
11 | O=S(=O)(NCCCN1CCC(O)(c2ccc(Cl)cc2)CC1)c1ccc(Cl)cc1Cl | 6.44 | 6.39 | –
12 | O=S(=O)(c1ccccc1Cl)N1CCC(N2CCC(O)(c3ccc(Oc4ccccc4)cc3)CC2)CC1 | < 5.00 | < 5.00 | –
13 | O=S(=O)(c1ccccc1Cl)N1CCC[C@H](N2CCC(O)(c3ccc(Cl)cc3)CC2)C1 | 5.69 | 5.72 | –
14 | O=S(=O)(NCCCN1CCC(O)(c2ccc(Cl)cc2)CC1)c1ccc(Cl)c(Cl)c1 | 5.61 | 5.73 | –
15 | CC(C)(C)c1ccc(C2(O)CCN(C3CCN(S(=O)(=O)c4ccccc4Cl)CC3)CC2)cc1 | < 5.00 | < 5.00 | –
16 | O=S(=O)(c1ccccc1Cl)N1CCC[C@@H](N2CCC(O)(c3ccc(Cl)cc3)CC2)C1 | 5.89 | 5.70 | –
17 | O=S(=O)(NCCCN1CCC(O)(c2ccc(Cl)cc2)CC1)c1ccsc1 | 6.41 | 6.24 | –
18 | O=S(=O)(NCCCN1CCC(O)(c2ccc(Cl)cc2)CC1)c1ccccc1Cl | 7.40 | 6.96 | –
19 | O=S(=O)(c1ccccc1Cl)N1CCC(N2CCC(O)(c3ccc(F)c(Cl)c3)CC2)CC1 | 6.23 | 6.29 | –
20 | O=S(=O)(NCCCN1CCC(O)(c2ccc(Cl)cc2)CC1)c1ccc(Cl)cc1 | 6.43 | 6.10 | –
21 | O=S(=O)(c1ccccc1Cl)N1CCC(N2CCC(O)(c3ccc(Cl)cc3)C2)CC1 (configuration not stated) | < 5.00 | < 4.52 | –
22 | O=S(=O)(NCCCN1CCC(O)(c2ccc(Cl)cc2)CC1)c1cccc(Cl)c1 | 7.00 | 6.42 | –

Row | Structure (SMILES) | pIC50 [1] | pIC50 [2] | pIC50 (THP-1)
23 | CC1(N2CCC(O)(c3ccc(Cl)cc3)CC2)CCN(S(=O)(=O)c2c(Cl)cccc2Cl)CC1 | 5.33 | 5.38 | –
24 | O=S(=O)(c1ccccc1Cl)N1CCC(N2CCC(O)(c3cccc(Cl)c3)CC2)CC1 | 5.21 | 5.15 | –
25 | O=S(=O)(NCCCN1CCC(O)(c2ccc(Cl)cc2)CC1)c1cccc(Cl)c1Cl | 6.46 | 6.29 | –
26 | O=S(=O)(c1ccccc1Cl)N1CCC(N2CCCC(O)(c3ccc(Cl)cc3)CC2)CC1 (configuration not stated) | 6.89 | 6.40 | –
27 | Cc1cccc(Cl)c1S(=O)(=O)NCCCN1CCC(O)(c2ccc(Cl)cc2)CC1 | 7.40 | 7.05 | –
28 | O=S(=O)(c1ccc(Cl)c(Cl)c1Cl)N1CCC(N2CCC(O)(c3ccc(Cl)cc3)CC2)CC1 | 6.17 | 5.44 | –
29 | O=S(=O)(NCCCN1CCC(O)(c2ccc(Cl)cc2)CC1)c1ccccc1-c1ccccc1 | 7.08 | 6.22 | 6.82
30 | CC1(N2CCC(O)(c3ccc(Cl)cc3)CC2)CCN(S(=O)(=O)c2ccccc2Cl)CC1 | 5.65 | 5.29 | –
31 | COc1ccc(S(=O)(=O)NCCCN2CCC(O)(c3ccc(Cl)cc3)CC2)cc1 | 6.08 | 5.41 | –
32 | O=S(=O)(c1ccccc1Cl)N1CCC(N2CCC(O)(c3ccc(Br)cc3)CC2)CC1 | 6.74 | 6.36 | –
33 | Cc1cccc(Cl)c1S(=O)(=O)N1CCC[C@@H](N2CCC(O)(c3ccc(Cl)cc3)CC2)C1 | 6.57 | 6.41 | –
34 | O=S(=O)(c1ccccc1Cl)N1CCC(N2CCC(O)(c3ccc(F)cc3)CC2)CC1 | 5.90 | 5.93 | –
35 | O=S(=O)(NCCCN1CCC(O)(c2ccc(Cl)cc2)CC1)c1ccccc1Br | 6.77 | 6.85 | –
36 | O=S(=O)(c1c(Cl)cccc1Cl)N1CCC(N2CCC(O)(c3ccc(Cl)cc3)CC2)CC1 | 6.38 | 6.38 | –
37 | O=S(=O)(NCCCN1CCC(O)(c2ccc(Cl)cc2)CC1)c1ccccc1OC(F)(F)F | 6.72 | 6.46 | –
38 | Cc1cccc(Cl)c1S(=O)(=O)N1CCC(C)(N2CCC(O)(c3ccc(Cl)cc3)CC2)CC1 | 5.65 | 5.45 | –
39 | O=S(=O)(c1c(F)cc(F)cc1Br)N1CCC(N2CCC(O)(c3ccc(Cl)cc3)CC2)CC1 | 6.48 | 5.95 | –
40 | O=S(=O)(c1ccccc1Cl)N1CCC(N2CCC(O)(c3cc(F)c(F)c(F)c3)CC2)CC1 | 5.59 | 5.88 | –
41 | O=S(=O)(NCCCN1CCC(O)(c2ccc(Cl)cc2)CC1)c1cccs1 | 7.15 | 6.80 | –
42 | O=S(=O)(c1ccccc1Cl)N1CCC(N2CCC(O)(c3ccc(Cl)c(F)c3)CC2)CC1 | 6.21 | 6.37 | –
43 | O=S(=O)(NCCCN1CCC(O)(c2ccc(Cl)cc2)CC1)c1ccc2ccccc2c1 | 6.28 | 5.94 | –
44 | O=S(=O)(c1cccs1)N1CCC(N2CCC(O)(c3ccc(Cl)cc3)CC2)CC1 | 5.99 | 6.01 | –

Row | Structure (SMILES) | pIC50 [1] | pIC50 [2] | pIC50 (THP-1)
45 | O=S(=O)(NCCCN1CCC(O)(c2ccc(Cl)cc2)CC1)c1cc(Cl)cc(Cl)c1 | 5.87 | 6.11 | –
46 | O=S(=O)(NCCCN1CCC(O)(c2ccc(Cl)cc2)CC1)c1ccccc1C(F)(F)F | 7.30 | 6.60 | –
47 | CC1CC(N2CCC(O)(c3ccc(Cl)cc3)CC2)CCN1S(=O)(=O)c1ccccc1Br (configuration not stated) | 6.92 | 6.66 | –
48 | O=S(=O)(NCCCN1CCC(O)(c2ccc(Cl)cc2)CC1)c1ccc(-c2ccccc2)cc1 | < 4.52 | < 4.52 | –
49 | Cc1ccccc1S(=O)(=O)NCCCN1CCC(O)(c2ccc(Cl)cc2)CC1 | 7.52 | 6.82 | –
50 | O=S(=O)(c1ccccc1Br)N1CCC[C@H](N2CCC(O)(c3ccc(Cl)cc3)CC2)C1 | 5.89 | 6.34 | –
51 | O=S(=O)(NCCCN1CCC(O)(c2ccc(Cl)cc2)CC1)c1c(Cl)cccc1Cl | 7.52 | 7.10 | –
52 | O=S(=O)(NCCCN1CCC(O)(c2ccc(Cl)cc2)CC1)c1ccc(F)cc1 | 6.68 | 6.04 | –
53 | O=S(=O)(c1ccccc1Br)N1CCC[C@@H](N2CCC(O)(c3ccc(Cl)cc3)CC2)C1 | 5.85 | 5.85 | –
54 | O=S(=O)(NCCCN1CCC(O)(c2ccc(Cl)cc2)CC1)c1cc(Cl)ccc1Cl | 6.55 | 6.27 | –
55 | O=S(=O)(NCCCN1CCC(O)(c2ccc(Cl)cc2)CC1)c1ccccc1F | 7.10 | 6.24 | –
56 | O=C(NCCCN1CCC(O)(c2ccc(Cl)cc2)CC1)c1ccc2ccccc2c1 | 5.78 | 5.23 | –
57 | O=S(=O)(c1ccccc1Cl)N1CCC(N2CCC(O)(c3ccc(Cl)c(Cl)c3)CC2)CC1 | 6.74 | 6.05 | –
58 | O=S(=O)(NCCCN1CCC(O)(c2ccc(Cl)cc2)CC1)c1ccccc1-c1ccsc1 | 6.96 | 6.46 | –
59 | Cc1cccc(Cl)c1S(=O)(=O)N1CCC[C@H](N2CCC(O)(c3ccc(Cl)cc3)CC2)C1 | 6.32 | 6.37 | –
60 | O=S(=O)(NCCCN1CCC(O)(c2ccc(Cl)cc2)CC1)c1ccc(F)cc1Cl | 7.00 | 6.44 | –
61 | CC1CC(N2CCC(O)(c3ccc(Cl)cc3)CC2)CCN1S(=O)(=O)c1ccccc1Cl (configuration not stated) | 6.55 | 6.49 | –
62 | Cc1cccc(Cl)c1S(=O)(=O)N1CCC(N2CCC(O)(c3ccc(Cl)cc3)C2)CC1 (configuration not stated) | < 5.00 | < 4.52 | –
63 | CC1(N2CCC(O)(c3ccc(Cl)cc3)CC2)CCN(S(=O)(=O)c2cccs2)CC1 | 5.13 | < 5.00 | –
64 | O=S(=O)(c1ccccc1Cl)N1CCC(N2CCC(O)(c3ccc(-c4ccccc4)cc3)CC2)CC1 | < 5.00 | < 5.00 | –
65 | O=S(=O)(NCCCN1CCC(O)(c2ccc(Cl)cc2)CC1)c1cccc2ccccc12 | 6.74 | 6.17 | –
66 | O=S(=O)(NCCCN1CCC(O)(c2ccc(Cl)cc2)CC1)c1ccc(OC(F)(F)F)cc1 | 5.44 | 5.05 | –
